# M1 antag: antagonists of rat M1 muscarinic receptor. CHO-M1 cells, Fluo-4 calcium, ACh EC80 antagonist mode; stronger effect = lower value. B-score at 10 µM. 64,000 compounds, 3.4% hits;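 active means calcium fluorescence response, raw or row-and-column corrected B-score, differing from the plate sample mean either way at a set confidence level, mostly lower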
# D1 allo mod: D1 CRE-luciferase signal change, two-sided – cell-based, HEK293 D1, dopamine EC30, D1 allosteric modulator project, primary screen; dopamine EC30 potentiation; actives deviate in either direction; B-score at 10 µM; D(1A) dopamine receptor (Homo sapiens), P21728; 58,000 compounds, 5.9% hits;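 active means luminescence count or its row- and column-corrected plate score outside the 99.7% band of the plate's sample wells, on either side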
# Target sequence (P21728 whole entry, looked up): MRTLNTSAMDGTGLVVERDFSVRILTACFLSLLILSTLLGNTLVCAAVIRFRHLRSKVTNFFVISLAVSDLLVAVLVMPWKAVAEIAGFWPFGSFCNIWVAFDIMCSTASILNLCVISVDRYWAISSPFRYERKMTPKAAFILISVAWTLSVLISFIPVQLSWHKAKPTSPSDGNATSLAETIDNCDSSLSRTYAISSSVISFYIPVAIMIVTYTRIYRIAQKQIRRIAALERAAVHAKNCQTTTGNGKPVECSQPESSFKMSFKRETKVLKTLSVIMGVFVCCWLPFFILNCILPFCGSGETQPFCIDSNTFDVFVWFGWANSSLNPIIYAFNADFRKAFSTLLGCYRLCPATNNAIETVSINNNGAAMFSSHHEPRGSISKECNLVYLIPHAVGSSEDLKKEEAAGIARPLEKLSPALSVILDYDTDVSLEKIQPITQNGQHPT
# S1P1 ag pot: S1P1 agonists and agonism potentiators, primary screen, cell-based, primary and confirmation screens, CRE-bla reporter. 56,000 compounds, 0.57% hits. activation, % at 9.5 µM. S1P1 CRE-bla cells, forskolin, beta-lactamase FRET, potentiator mode; S1P1 agonist co-added at EC20, 2 nM; 100% = saturating reference agonist, 0% = basal. Sphingosine 1-phosphate receptor 1 (Homo sapiens), P21453;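 active means activation above a cutoff set at the mean activation of all tested compounds plus 3 SD, cut at about 54% in these data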;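 further: forskolin at 4 µM as EC80 and the EC20 agonist is SEW2871; 100% = SEW2871 at its EC100 plus forskolin at EC80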
# M1 ag: M1 muscarinic receptor agonists, primary screen, CHO-M1 cells, Fluo-4 calcium, agonist mode; Fluo-4 calcium fluorescence; stronger effect = higher value; Muscarinic acetylcholine receptor M1; B-score at 10 µM; 64,000 compounds, 3% hits;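 active means fluorescence rise, raw or as B-score row- and column-corrected plate score, outside the 99.7% band of its plate's samples, either direction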
# S1P3 agonist: human S1P3 receptor agonists, primary screen, cell-based, primary and confirmation, NFAT-BLA reporter; Sphingosine 1-phosphate receptor 3 (Homo sapiens), Q99500; S1P3 NFAT-BLA reporter cells, agonism, FRET ratio; relative to 1 µM S1P, basal subtracted; activation, % at 4.5 µM; 60,000 compounds, 0.1% hits;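 active means activation above the screen-wide mean plus 3 SD, cut at about 4.5% in these data, passing the limit was not always enough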
#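 Measure – % activation relative to 1 µM S1P (100%), per plate · System – stable CHO line with human S1P3, Gα16, NFAT-BLA reporter · Timing – cells plated overnight, compound 4 h 37 °C, substrate 2 h RT · Technique – fluorescent BLA substrate, ex 405 nm, em 460/535 nm ratio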
# * = called active by the depositor; . = no result given. This is a sample that favours compounds with a hit; in the whole collection about 11% have one here.
SMILES,M1 antag,D1 allo mod,S1P1 ag pot,M1 ag,S1P3 agonist
CCCC(=O)Nc1ccc(-c2nc3cc(C)c(C)cc3o2)cc1,0.273,-2.39*,81.7*,-0.255,-1.0
O=C(Nc1ccc(S(=O)(=O)N2CCc3ccccc3C2)cc1)C1CCCO1 (centres undefined),-0.0488,0.299,50.0,-0.103,-1.1
CCOCc1nnc(NC(=O)c2cccs2)s1,2.09*,-0.221,.,0.947,-1.0
CCOCCn1c(SCc2ccc(F)cc2)nc2c1c(=O)[nH]c(=O)n2C,-0.293,-0.0468,-2.1,0.604,-0.7
Cc1ccc(-c2nc(-c3ccccn3)no2)cc1Cl,-0.107,-4.42*,33.7,-0.564,-1.1
Fc1ccc(-c2nnc(-c3ccc(Cl)cc3Cl)o2)cc1,1.5,-2.89*,-1.1,-0.311,-1.8
CC1(c2ccc(Cl)cc2)NC(=O)N(CC(=O)NC(=O)NCc2ccco2)C1=O (centres undefined),-0.469,0.521,6.4,0.0843,-0.6
Cc1nn(-c2ccccc2)c2sc(-c3n[nH]c(=S)o3)cc12,.,.,-2.9,.,-0.3
O=C(CCC1CC(=O)Nc2ccccc21)NCc1cccnc1 (centres undefined),0.463,0.253,-16.2,0.354,0.8
CCN(CCNC(=O)C1CCN(S(=O)(=O)c2cccc3nsnc23)CC1)c1ccccc1,-1.25,-2.95*,7.8,0.228,0.5
COc1ccc(CCn2c(=S)[nH]c3cc(C(=O)NCc4ccco4)ccc3c2=O)cc1OC,-0.492,.,37.1,3.03*,-1.3
O=C(Nc1cccnc1)C(Cc1ccccc1)n1cccc1 (centres undefined),-0.739,0.016,-1.3,-0.766,0.7
COc1ccc(Cn2nnnc2CN(Cc2cc3cccc(C)c3[nH]c2=O)C2CCCC2)cc1,1.11,-3.33*,-17.3,2.17,-1.0
COc1ccc2nc(NC(=O)c3ccoc3C)sc2c1,0.0658,-4.27*,6.5,-0.198,-0.7
CCOC(=O)N1CCN(C(=O)c2ccc(CN(c3ccccc3)S(C)(=O)=O)cc2)CC1,0.3,0.24,.,-0.266,.
CC(C)(C)OC(=O)N1CCN(c2ccc(NC(=O)c3cc4ccccc4oc3=O)cc2)CC1,0.126,0.0522,.,0.916,.
Cn1c(SCC(=O)Nc2cc(=O)n(C)c(=O)n2C)nnc1C12CC3CC(CC(C3)C1)C2,-1.04,.,-18.9,-0.365,-1.1
O=C(Nc1ccc(OC(F)F)c(Cl)c1)Nc1ccc2c(c1)OCO2,0.000665,0.0736,59.1*,1.66,-1.2
Nc1cccc(C(=O)O)c1,0.146,-0.652,-1.9,-0.193,-0.5
Cc1ccc(OC(=O)CCc2c(C)nc3ncnn3c2C)cc1,0.0258,-0.376,-28.1,0.472,-1.0
Cc1ccccc1CS(=O)(=O)CCC(=O)N1CCN(c2ccc(N3CCOCC3)nn2)CC1,-0.0621,1.24,.,-0.191,.
COc1ccc(NC(=O)NCCCN2CCN(c3cc(C)ccc3C)CC2)cc1,-0.285,-6.12*,-12.0,-0.93,-0.4
CCN1CCCC1Cn1cnc2c([nH]c3cccc(Cl)c32)c1=O (centres undefined),-0.461,0.0503,1.8,0.599,0.2
c1ccc(CSc2nnc(-c3c[nH]c4ccccc34)o2)cc1,0.069,0.675,97.8*,-0.0222,-0.7
CCOc1ccc(NC(=O)c2cc3n(n2)C(C(F)(F)F)CC(c2ccco2)N3)cc1 (centres undefined),-1.01,-7.48*,44.4,-1.09,-0.8
SMILES,M1 antag,D1 allo mod,S1P1 ag pot,M1 ag,S1P3 agonist
O=C(NCc1ccco1)c1cc2sccc2n1Cc1ccccc1,-1.04,.,-22.3,0.683,0.1
CC1CCCC(N2C(=O)NC(NC(=O)c3ccco3)(C(F)(F)F)C2=O)C1C (centres undefined),0.363,0.181,3.4,2.68,-0.9
COc1ccc(S(=O)(=O)Nc2ccccc2C(=O)NC(C)C)cc1OC,0.337,0.0701,2.0,-0.0803,-1.3
Cn1c(=O)c2c(-c3ccccc3)n(-c3ccccc3O)cc2n(C)c1=O,0.183,2.37,-7.0,-1.28,0.5
CCOc1ccc2[nH]c(=O)c(CN(Cc3nnnn3Cc3ccco3)C3CCCCC3)cc2c1,-1.49,.,-23.1,3.64*,-1.1
O=C(c1ccc(Cl)cc1)N1CCCCC(Sc2nnc(-c3ccc4c(c3)OCO4)o2)C1=O (centres undefined),-0.00534,-9.98*,15.5,-0.00681,0.9
COc1ccc2sc(N3C(=O)C4CC=C(C)CC4C3=O)nc2c1 (centres undefined),0.448,1.09,6.2,0.342,-0.9
Cc1ccc(Oc2ccc(S(=O)(=O)N3CCOCC3)cc2C(N)=O)c(-n2nc3ccccc3n2)c1,-0.0217,0.864,-0.5,0.266,-0.7
Cc1ccc(N2CC(C(=O)NCc3ccccn3)CC2=O)cc1 (centres undefined),1.81,-0.0946,9.4,-0.0998,-0.5
CCOC(=O)c1[nH]c(C)c(/C(O)=C2\C(=O)C(=O)N(CCN(C)C)C2c2ccco2)c1C (centres undefined),-2.35*,0.35,-11.3,-0.457,-0.4
CCOc1cc(N2CCOCC2)c(OCC)cc1NC(=O)c1nc2nccc(C)n2n1,-0.121,-0.391,-9.0,4.86*,-0.8
CCOC(=O)C(C(=O)OCC)c1cc(Br)c2noc3c2c1C(=O)c1ccccc1-3,-0.761,-1.04,.,788*,.
CN1CCN(S(=O)(=O)c2ccc(NC(=O)c3csc4ccccc34)cc2)CC1,-0.0287,-1.94*,19.6,0.279,-0.3
O=C(COC(=O)c1cccs1)c1ccc2c(c1)OCCO2,0.0336,-2.97*,.,0.487,.
O=S(=O)(Nc1ccc2c(c1)OCCO2)c1cnc[nH]1,0.271,0.273,-6.4,0.222,1.0
Cc1cc(C)cc(C(=O)/C=C2\NC(=O)CS2)c1,-0.2,-1.83*,2.7,1.1,0.9
COc1ccc(C(=O)Cn2c(N3CCOCC3)nc3ccccc32)cc1OC,-0.669,-2.98*,-3.1,0.083,-0.9
CCn1c(=O)cc(OCC(=O)Nc2ccccc2N2CCN(C)CC2)c2ccccc21,-1.97,-0.896,-58.8,-0.0406,0.4
Cc1cccc(-c2c3c(=O)n(C)c(=O)n(C)c3c3c(C)cc(C)nn23)c1,0.531,3.59*,-8.4,0.182,-0.1
COc1ccc(CNC(=O)c2cc(-c3cccs3)on2)cc1,-0.00288,-0.0201,-55.0,-0.121,0.2
O=C(NC1CCCC1)c1ccc2nc(-c3ccco3)c(-c3ccco3)nc2c1,0.0507,-0.285,-11.4,7.07*,-0.7
CC1Cc2cc(-c3csc(NC(=O)Cc4cccs4)n3)ccc2N1S(C)(=O)=O (centres undefined),-1.21,-3.09,56.9*,1.65,-1.3
CCC(=O)Nc1ccc(N2CCN(Cc3ccccc3)CC2)cc1,-0.405,0.132,1.5,0.28,0.8
Cc1ccc(-n2c(SCc3cn4ccsc4n3)nc3ccccc3c2=O)cc1,0.265,1.51,20.3,-0.442,1.0
